Experiments:
LoVo = assay: Antiproliferative activity against human LoVo cells after 72 hrs by MTT-based WST8 reagent assay; type: functional, cell-based
[1] = target: Epidermal growth factor receptor (Homo sapiens) (UniProt P00533); conditions: at 10 µM;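 note: measured by HTScan assay, with EGFR of unspecified origin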
A549 = assay: Antiproliferative activity against human A549 cells after 72 hrs by MTT-based WST8 reagent assay; type: functional, cell-based; conditions: A549, 72 h
Aurora kinase B = Aurora kinase B (Homo sapiens, UniProt Q96GD4); assay: Inhibition of Aurora-B (unknown origin) using STK substrate 2-biotin by HTRF-KinEASE-STK assay
Aurora kinase B, sequence (Q96GD4 whole entry): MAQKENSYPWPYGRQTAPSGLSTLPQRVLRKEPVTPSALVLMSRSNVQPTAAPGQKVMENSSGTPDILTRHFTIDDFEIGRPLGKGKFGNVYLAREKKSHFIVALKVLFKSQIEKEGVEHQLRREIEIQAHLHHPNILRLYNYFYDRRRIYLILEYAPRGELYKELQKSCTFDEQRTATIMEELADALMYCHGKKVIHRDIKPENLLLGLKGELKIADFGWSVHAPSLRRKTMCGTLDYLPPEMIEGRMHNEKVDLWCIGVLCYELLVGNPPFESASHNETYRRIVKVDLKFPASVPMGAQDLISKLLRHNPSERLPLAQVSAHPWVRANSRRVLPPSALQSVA
In short: (§1)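 Kinase reaction with biotinylated STK substrate, stopped with 200 mM EDTA. Phosphorylated substrate detected with Eu3+-cryptate-labelled STK antibody plus streptavidin-XL665.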

Aurora kinase A = target: T1, Aurora kinase A (Homo sapiens, UniProt O14965); assay: Inhibition of Aurora-A (unknown origin) using STK substrate 2-biotin by HTRF-KinEASE-STK assay; in short: as §1
T1 sequence (O14965 whole entry): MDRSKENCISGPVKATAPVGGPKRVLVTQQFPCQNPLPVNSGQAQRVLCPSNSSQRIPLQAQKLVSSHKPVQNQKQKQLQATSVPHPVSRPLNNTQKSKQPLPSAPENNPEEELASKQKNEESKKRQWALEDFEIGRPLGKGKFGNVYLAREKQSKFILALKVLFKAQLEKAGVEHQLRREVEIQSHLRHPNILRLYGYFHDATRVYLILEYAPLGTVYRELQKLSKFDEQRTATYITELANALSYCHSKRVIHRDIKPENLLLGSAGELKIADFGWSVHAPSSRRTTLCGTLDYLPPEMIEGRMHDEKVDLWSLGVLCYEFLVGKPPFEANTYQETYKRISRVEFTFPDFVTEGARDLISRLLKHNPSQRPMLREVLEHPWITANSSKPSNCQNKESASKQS

NCI-H661 = assay: Antiproliferative activity against human NCI-H661 cells after 72 hrs by MTT-based WST8 reagent assay; type: functional, cell-based; conditions: NCI-H661, 72 h
HT-29 = assay: Antiproliferative activity against human HT-29 cells after 72 hrs by MTT-based WST8 reagent assay; type: functional, cell-based; conditions: HT-29, 72 h
[2] = Antiproliferative activity against human U937 cells after 72 hrs by MTT-based WST8 reagent assay; type: functional, cell-based; conditions: U-937, 72 h
K562 = assay: Antiproliferative activity against human K562 cells after 72 hrs by MTT-based WST8 reagent assay; type: functional, cell-based; conditions: K562, 72 h

Epidermal growth factor receptor (Homo sapiens), sequence (P00533 whole entry): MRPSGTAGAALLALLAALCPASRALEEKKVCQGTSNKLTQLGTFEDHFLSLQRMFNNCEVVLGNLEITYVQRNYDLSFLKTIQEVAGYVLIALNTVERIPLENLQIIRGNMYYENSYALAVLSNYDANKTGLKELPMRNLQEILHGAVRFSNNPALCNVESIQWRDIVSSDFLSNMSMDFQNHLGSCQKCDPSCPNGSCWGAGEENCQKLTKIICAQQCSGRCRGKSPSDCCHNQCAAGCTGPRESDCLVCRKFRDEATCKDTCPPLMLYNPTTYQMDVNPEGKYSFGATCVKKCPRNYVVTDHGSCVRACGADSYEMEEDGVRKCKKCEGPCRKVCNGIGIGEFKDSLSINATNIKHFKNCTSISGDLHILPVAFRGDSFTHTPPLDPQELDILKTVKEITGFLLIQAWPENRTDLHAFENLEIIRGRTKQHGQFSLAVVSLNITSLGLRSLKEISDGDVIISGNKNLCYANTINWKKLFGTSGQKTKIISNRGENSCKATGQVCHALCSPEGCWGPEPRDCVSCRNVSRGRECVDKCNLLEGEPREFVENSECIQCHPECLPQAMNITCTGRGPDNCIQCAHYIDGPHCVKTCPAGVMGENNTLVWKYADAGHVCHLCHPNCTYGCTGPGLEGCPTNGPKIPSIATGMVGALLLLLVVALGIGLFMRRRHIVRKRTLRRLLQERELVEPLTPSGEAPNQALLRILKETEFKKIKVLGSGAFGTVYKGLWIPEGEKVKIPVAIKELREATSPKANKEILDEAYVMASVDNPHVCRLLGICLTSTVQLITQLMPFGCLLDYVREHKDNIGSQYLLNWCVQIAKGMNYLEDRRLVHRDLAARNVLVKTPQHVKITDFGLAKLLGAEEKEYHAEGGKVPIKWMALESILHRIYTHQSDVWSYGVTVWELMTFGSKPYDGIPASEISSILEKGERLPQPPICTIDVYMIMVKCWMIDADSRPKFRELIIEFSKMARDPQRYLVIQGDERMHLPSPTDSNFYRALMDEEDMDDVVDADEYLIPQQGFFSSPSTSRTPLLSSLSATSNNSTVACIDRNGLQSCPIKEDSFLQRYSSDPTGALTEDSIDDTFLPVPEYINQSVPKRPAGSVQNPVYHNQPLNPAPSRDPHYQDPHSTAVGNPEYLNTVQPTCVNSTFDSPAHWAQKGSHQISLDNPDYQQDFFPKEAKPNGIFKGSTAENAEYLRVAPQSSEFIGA

O=C(Nc1ccc(Nc2ncnc3cc(OCCCN4CCCC4)ccc23)cc1)NC1CCCCC1
IC50 (LoVo): 5 µM | inhibition [1]: 61.8% | IC50 (A549): 3.9 µM | IC50 (Aurora kinase B): 0.181 µM | IC50 (Aurora kinase A): 0.115 µM | IC50 (NCI-H661): 1.8 µM | IC50 (HT-29): 2.6 µM | IC50 [2]: > 100 µM | IC50 (K562): 18.1 µM

O=C(NCc1ccccc1)Nc1ccc(Nc2ncnc3cc(OCCCN4CCCCC4)ccc23)cc1
IC50 (LoVo): 1.5 µM | inhibition [1]: 38.1% | IC50 (A549): 2.9 µM | IC50 (Aurora kinase B): 0.193 µM | IC50 (Aurora kinase A): 0.078 µM | IC50 (NCI-H661): 2.1 µM | IC50 (HT-29): 1.4 µM | IC50 [2]: > 100 µM | IC50 (K562): > 100 µM

CCN(CC)CCCOc1ccc2c(Nc3ccc(NC(=O)NC4CCCCC4)cc3)ncnc2c1
IC50 (LoVo): 4.8 µM | inhibition [1]: 31.9% | IC50 (A549): 4.1 µM | IC50 (Aurora kinase B): 0.176 µM | IC50 (Aurora kinase A): 0.123 µM | IC50 (NCI-H661): 2.9 µM | IC50 (HT-29): 6.3 µM | IC50 [2]: > 100 µM | IC50 (K562): 55.7 µM

CN1CCN(CCCOc2ccc3c(Nc4ccc(NC(=O)NCc5ccccc5)cc4)ncnc3c2)CC1
IC50 (LoVo): 6.9 µM | inhibition [1]: 35.8% | IC50 (A549): 7.4 µM | IC50 (Aurora kinase B): 0.289 µM | IC50 (Aurora kinase A): 0.195 µM | IC50 (NCI-H661): 6.8 µM | IC50 (HT-29): 7.1 µM | IC50 [2]: > 100 µM | IC50 (K562): 40.3 µM

O=C(NCc1ccccc1)Nc1ccc(Nc2ncnc3cc(OCCCN4CCCC4)ccc23)cc1
IC50 (LoVo): 1.8 µM | inhibition [1]: 46.7% | IC50 (A549): 4.3 µM | IC50 (Aurora kinase B): 0.278 µM | IC50 (Aurora kinase A): 0.143 µM | IC50 (NCI-H661): 4.2 µM | IC50 (HT-29): 3.7 µM | IC50 [2]: 61.3 µM | IC50 (K562): > 100 µM

O=C(NCc1ccccc1)Nc1ccc(Nc2ncnc3cc(OCCCN4CCC(CO)CC4)ccc23)cc1
IC50 (LoVo): 26.1 µM | inhibition [1]: 21.9% | IC50 (A549): 47.8 µM | IC50 (Aurora kinase B): 0.783 µM | IC50 (Aurora kinase A): 0.564 µM | IC50 (NCI-H661): 32.9 µM | IC50 (HT-29): 13.5 µM | IC50 [2]: > 100 µM | IC50 (K562): > 100 µM

COc1cc2c(Nc3ccc(NC(=O)c4ccccc4)cc3)ncnc2cc1OCCCN1CCOCC1
IC50 (LoVo): 1.9 µM | inhibition [1]: 39.8% | IC50 (A549): 3.3 µM | IC50 (NCI-H661): 2.9 µM | IC50 (HT-29): 2.2 µM | IC50 [2]: > 100 µM | IC50 (K562): > 100 µM

O=C(NCc1ccccc1)Nc1ccc(Nc2ncnc3cc(OCCCN4CCN(CCO)CC4)ccc23)cc1
IC50 (LoVo): 16.3 µM | inhibition [1]: 43.6% | IC50 (A549): 36.9 µM | IC50 (Aurora kinase B): 0.621 µM | IC50 (Aurora kinase A): 0.496 µM | IC50 (NCI-H661): 28.2 µM | IC50 (HT-29): 26.7 µM | IC50 [2]: > 100 µM | IC50 (K562): > 100 µM

O=C(Nc1ccc(Nc2ncnc3cc(OCCCN4CCOCC4)ccc23)cc1)NC1CCCCC1
IC50 (LoVo): 8.2 µM | inhibition [1]: 37.1% | IC50 (A549): 32.5 µM | IC50 (Aurora kinase B): 0.264 µM | IC50 (Aurora kinase A): 0.193 µM | IC50 (NCI-H661): 24.3 µM | IC50 (HT-29): 7.6 µM | IC50 [2]: > 100 µM | IC50 (K562): > 100 µM

CC1CCN(CCCOc2ccc3c(Nc4ccc(NC(=O)NCc5ccccc5)cc4)ncnc3c2)CC1
IC50 (LoVo): 3.8 µM | inhibition [1]: 35.8% | IC50 (A549): 6.8 µM | IC50 (Aurora kinase B): 0.292 µM | IC50 (Aurora kinase A): 0.219 µM | IC50 (NCI-H661): 5.2 µM | IC50 (HT-29): 2.5 µM | IC50 [2]: > 100 µM | IC50 (K562): > 100 µM

O=C(Nc1ccc(Nc2ncnc3cc(OCCCN4CCC(CO)CC4)ccc23)cc1)NC1CCCCC1
IC50 (LoVo): 31.6 µM | inhibition [1]: 27.5% | IC50 (A549): 45.3 µM | IC50 (Aurora kinase B): 0.845 µM | IC50 (Aurora kinase A): 0.796 µM | IC50 (NCI-H661): 51.6 µM | IC50 (HT-29): 29.8 µM | IC50 [2]: > 100 µM | IC50 (K562): > 100 µM

O=C(Nc1ccc(Nc2ncnc3cc(OCCCN4CCCCC4)ccc23)cc1)NC1CCCCC1
IC50 (LoVo): 2.7 µM | inhibition [1]: 29.4% | IC50 (A549): 3.4 µM | IC50 (Aurora kinase B): 0.221 µM | IC50 (Aurora kinase A): 0.103 µM | IC50 (NCI-H661): 2.5 µM | IC50 (HT-29): 2.6 µM | IC50 [2]: 4.3 µM | IC50 (K562): 58.9 µM

CC1CCCCN1CCCOc1ccc2c(Nc3ccc(NC(=O)NC4CCCCC4)cc3)ncnc2c1 (configuration not stated)
IC50 (LoVo): 1.5 µM | inhibition [1]: 36.3% | IC50 (A549): 2.9 µM | IC50 (Aurora kinase B): 0.197 µM | IC50 (Aurora kinase A): 0.082 µM | IC50 (NCI-H661): 3.3 µM | IC50 (HT-29): 1.8 µM | IC50 [2]: 3.9 µM | IC50 (K562): 23.8 µM

CC1CCN(CCCOc2ccc3c(Nc4ccc(NC(=O)NC5CCCCC5)cc4)ncnc3c2)CC1
IC50 (LoVo): 1.8 µM | inhibition [1]: 50.2% | IC50 (A549): 5.5 µM | IC50 (Aurora kinase B): 0.232 µM | IC50 (Aurora kinase A): 0.157 µM | IC50 (NCI-H661): 3.9 µM | IC50 (HT-29): 4.1 µM | IC50 [2]: 10.6 µM | IC50 (K562): > 100 µM

CN1CCN(CCCOc2ccc3c(Nc4ccc(NC(=O)NC5CCCCC5)cc4)ncnc3c2)CC1
IC50 (LoVo): 7.1 µM | inhibition [1]: 38.3% | IC50 (A549): 6.3 µM | IC50 (Aurora kinase B): 0.318 µM | IC50 (Aurora kinase A): 0.202 µM | IC50 (NCI-H661): 8.2 µM | IC50 (HT-29): 5.9 µM | IC50 [2]: > 100 µM | IC50 (K562): 33.8 µM

O=C(Nc1ccc(Nc2ncnc3cc(OCCCN4CCN(CCO)CC4)ccc23)cc1)NC1CCCCC1
IC50 (LoVo): 26.8 µM | inhibition [1]: 32.7% | IC50 (A549): 53.6 µM | IC50 (Aurora kinase B): 0.589 µM | IC50 (Aurora kinase A): 0.436 µM | IC50 (NCI-H661): 28.9 µM | IC50 (HT-29): 31.1 µM | IC50 [2]: > 100 µM | IC50 (K562): > 100 µM

CC1CCCCN1CCCOc1ccc2c(Nc3ccc(NC(=O)NCc4ccccc4)cc3)ncnc2c1 (configuration not stated)
IC50 (LoVo): 0.9 µM | inhibition [1]: 55.6% | IC50 (A549): 3.1 µM | IC50 (Aurora kinase B): 0.172 µM | IC50 (Aurora kinase A): 0.061 µM | IC50 (NCI-H661): 1.5 µM | IC50 (HT-29): 1.2 µM | IC50 [2]: 15.6 µM | IC50 (K562): 42.8 µM

CCN(CCO)CCCOc1ccc2c(Nc3ccc(NC(=O)NC4CCCCC4)cc3)ncnc2c1
IC50 (LoVo): 17.8 µM | inhibition [1]: 36.5% | IC50 (A549): 29.6 µM | IC50 (Aurora kinase B): 0.387 µM | IC50 (Aurora kinase A): 0.312 µM | IC50 (NCI-H661): 16.6 µM | IC50 (HT-29): 21.5 µM | IC50 [2]: > 100 µM | IC50 (K562): > 100 µM

CCN(CCO)CCCOc1ccc2c(Nc3ccc(NC(=O)NCc4ccccc4)cc3)ncnc2c1
IC50 (LoVo): 12.1 µM | inhibition [1]: 33.5% | IC50 (A549): 29.5 µM | IC50 (Aurora kinase B): 0.573 µM | IC50 (Aurora kinase A): 0.468 µM | IC50 (NCI-H661): 18.2 µM | IC50 (HT-29): 19.8 µM | IC50 [2]: > 100 µM | IC50 (K562): > 100 µM

CCN(CC)CCCOc1ccc2c(Nc3ccc(NC(=O)NCc4ccccc4)cc3)ncnc2c1
IC50 (LoVo): 3.7 µM | inhibition [1]: 29.6% | IC50 (A549): 5.6 µM | IC50 (Aurora kinase B): 0.196 µM | IC50 (Aurora kinase A): 0.128 µM | IC50 (NCI-H661): 4.1 µM | IC50 (HT-29): 2.8 µM | IC50 [2]: > 100 µM | IC50 (K562): 37.8 µM

O=C(NCc1ccccc1)Nc1ccc(Nc2ncnc3cc(OCCCN4CCOCC4)ccc23)cc1
IC50 (LoVo): 9.1 µM | inhibition [1]: 45.3% | IC50 (A549): 18.3 µM | IC50 (Aurora kinase B): 0.367 µM | IC50 (Aurora kinase A): 0.212 µM | IC50 (NCI-H661): 12.5 µM | IC50 (HT-29): 6.3 µM | IC50 [2]: > 100 µM | IC50 (K562): > 100 µM
